Laboratory results reported in ChEMBL document CHEMBL2424608, “Discovery of novel N-substituted carbazoles as neuroprotective agents with potent anti-oxidative activity” (Eur J Med Chem, 2013).
Calls of active or inactive are those of the source. The rule behind the calls is not given here.

Columns and labels:
[1] = tested on: HT-22; assay: Neuroprotective activity against mouse HT22 cells assessed as inhibition of glutamate-induced cell injury pretreated at 3 uM for 30 mins measured after 24 hrs by MTT assay; type: functional
Summary of the method: (§1)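 HT22 mouse hippocampal cells in DMEM/10% FBS at 37 °C, 5% CO2, seeded at 4000 cells/well. Compound (30 mM DMSO stock, diluted in medium) added 30 min before glutamate (2 mM) or HCA (500 µM), then 24 h exposure. Controls get vehicle. Viability by MTT (500 µg/mL, 1 h, 37 °C), DMSO solubilisation, A570 relative to control = 100%. n = 6.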

[2] = tested on: HT-22; assay: Neuroprotective activity against mouse HT22 cells assessed as inhibition of HCA-induced cell injury pretreated at 10 uM for 30 mins measured after 24 hrs by MTT assay; type: functional; summary of the method: as §1
[3] = tested on: HT-22; assay: Neuroprotective activity against mouse HT22 cells assessed as inhibition of HCA-induced cell injury pretreated at 30 uM for 30 mins measured after 24 hrs by MTT assay; type: functional; summary of the method: as §1
[4] = tested on: HT-22; assay: Neuroprotective activity against mouse HT22 cells assessed as inhibition of HCA-induced cell injury pretreated at 3 uM for 30 mins measured after 24 hrs by MTT assay; type: functional; summary of the method: as §1
[5] = tested on: HT-22; assay: Neuroprotective activity against mouse HT22 cells assessed as inhibition of glutamate-induced cell injury pretreated at 10 uM for 30 mins measured after 24 hrs by MTT assay; type: functional; summary of the method: as §1
[6] = tested on: HT-22; assay: Neuroprotective activity against mouse HT22 cells assessed as inhibition of glutamate-induced cell injury pretreated at 30 uM for 30 mins measured after 24 hrs by MTT assay; type: functional; summary of the method: as §1
[7] = tested on: HT-22; assay: Neuroprotective activity against mouse HT22 cells assessed as inhibition of glutamate-induced GSH depletion pretreated at 10 to 30 uM for 30 mins measured after 10 hrs by glutathione assay kit
[8] = tested on: HT-22; assay: Neuroprotective activity against mouse HT22 cells assessed as inhibition of glutamate-induced cell injury pretreated for 30 mins measured after 24 hrs by MTT assay; type: functional, cell-based; summary of the method: as §1
[9] = tested on: HT-22; assay: Neuroprotective activity against mouse HT22 cells assessed as inhibition of glutamate-induced cell shrinkage and debris pretreated at 3 uM for 30 mins measured after 24 hrs by phase-contrast microscopy; type: functional, cell-based
Summary of the method: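 HT22 cells get compound 30 min before glutamate (2 mM). Morphology is viewed by inverted phase-contrast microscopy.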

[10] = tested on: HT-22; assay: Cytotoxicity against mouse HT22 cells at 30 uM by LDH assay; type: cell-based; conditions: ht-22, 30 µM
Summary of the method: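 HT22 cells given compound alone at 30 µM; cytotoxicity read by LDH release assay.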

[11] = tested on: HT-22; assay: Neuroprotective activity against mouse HT22 cells assessed as inhibition of glutamate-induced ROS production pretreated for 30 mins measured after 10 hrs by DHE-based fluorescence assay; type: functional, cell-based
Summary of the method: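 HT22 cells get compound for 30 min, then glutamate (2 mM). After exposure, cells are washed with PBS pH 7.4 and loaded with DHE at 10 µM in serum-free DMEM for 30 min. Fluorescence microscopy plus plate-reader intensity at ex 485/em 595 nm.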

Structure (SMILES)	inhibition at 3 µM [1]	inhibition at 10 µM [2]	inhibition at 30 µM [3]	inhibition at 3 µM [4]	inhibition at 10 µM [5]	inhibition at 30 µM [6]	inhibition [3]	inhibition [6]	inhibition [7]	inhibition [8]	inhibition [9]	Activity [10]	inhibition [11]
Brc1ccc(-n2c3ccccc3c3ccccc32)cc1	0%	0%	0%	0%	0%	0%							
Cc1ccc(S(=O)(=O)n2c3ccccc3c3ccccc32)cc1	0%	13%	34%	4%	10%	47%							
Fc1ccc(-n2c3ccccc3c3ccccc32)cc1	0%	0%	0%	0%	0%	0%							
Clc1ccc(-n2c3ccccc3c3ccccc32)cc1	0%	0%	40%	0%	0%	20%							
CCCCn1c2ccccc2c2ccccc21	0%	0%	0%	0%	0%	0%							
c1ccc(-n2c3ccccc3c3ccccc32)cc1	0%	0%	5%	0%	7%	6%							
c1ccc2c(c1)sc1ccccc12							inactive	inactive					
COc1ccc2c3ccccc3n(S(=O)(=O)c3ccc(C)cc3)c2c1	0.8%	0%	0%	0%	2%	4%							
COc1ccc2c(c1)c1ccccc1n2S(=O)(=O)c1ccc(C)cc1	0%	0%	0%	0%	3%	5.2%							
CC(C)(C)c1ccc(-n2c3ccccc3c3ccccc32)cc1	0%	30%	63%	2%	35%	70%							
Cc1ccc(S(=O)(=O)n2c3ccccc3c3ccc4ccccc4c32)cc1	4%	30%	30%	18%	16%	26%							
Cc1ccc(-n2c3ccccc3c3ccccc32)nc1	0%	5%	12%	0%	0%	5%							
FC(F)(F)c1ccc(-n2c3ccccc3c3ccccc32)cc1	0%	10%	80%	0%	14%	68%							
Cc1ccc(-n2c3ccccc3c3ccc(-c4ccccc4)cc32)cc1	63%	77%	44%	64%	69%	50%			inactive	Dose-dependent effect	Active	Non-toxic	Dose-dependent effect
c1ccc2c(c1)oc1ccccc12							inactive	inactive					
Cc1ccc(S(=O)(=O)n2c3ccccc3c3ccc(C(F)(F)F)cc32)cc1	0%	6%	38%	0%	10%	42%							
CN(C)c1ccc(-n2c3ccccc3c3ccccc32)cc1	20%	30%	81%	0%	40%	77%							
Cc1ccc(-n2c3ccccc3c3ccccc32)cc1	0%	0%	0%	0%	0%	0%							
Cc1ccc(S(=O)(=O)n2c3ccccc3c3ccc(-c4ccccc4)cc32)cc1	12%	18%	30%	11%	19%	30%							
COc1ccc2c(c1)c1ccccc1n2-c1ccc(C(C)(C)C)cc1	0%	0%	0%	0%	0%	0%							
Cc1ccc(-n2c3ccccc3c3ccc4ccccc4c32)cc1	0%	0%	0%	0%	0%	0%							
c1ccc2c(c1)c1ccccc1n2C1CCCCC1	3%	8%	10%	7%	8%	20%							
Fc1cccc(-n2c3ccccc3c3ccccc32)c1	0%	0%	0%	0%	0%	0%							
COc1ccc(-n2c3ccccc3c3ccccc32)cc1	3%	32%	71%	0%	25%	59%							
OCCCCn1c2ccccc2c2ccccc21	0%	1%	12%	0%	1%	4%							
CCc1ccc(S(=O)(=O)n2c3ccccc3c3ccccc32)cc1	0%	6%	30%	0%	3%	28%							
Cc1ccc(S(=O)(=O)n2c3ccccc3c3ccc(C#N)cc32)cc1	3%	0%	0%	0%	2%	7%							
